Experiments:
Type in all cases: functional
SW1573 = test: Antiproliferation activity against human SW1573 cells after 48 hrs by SRB assay; details: SW1573, 48 h
Procedure, shortened: (§1)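 NCI protocol, SRB read-out after 48 h continuous drug exposure; top test concentration 100 µM. A dose–response curve gives percentage growth (PG). GI50, TGI and LC50 are the concentrations at PG +50, 0 and −50. Values in µM, means of two to four experiments with standard deviation.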

A2780 = test: Antiproliferative activity against human A2780 cells after 48 hrs by SRB assay; details: A2780, 48 h; for CC50: read-out: LC50 (the source's name); procedure, shortened: as §1
WiDr = test: Antiproliferation activity against human WiDr cells after 48 hrs by SRB assay; details: for CC50: read-out: LC50 (the source's name); procedure, shortened: as §1

Row | Compound | GI50 (SW1573) [µM] | LC50 (concentration giving 50% net cell kill) (SW1573) [µM] | TGI (SW1573) [µM] | GI50 (A2780) [µM] | GI50 (WiDr) [µM] | TGI (WiDr) [µM] | CC50 (WiDr) [µM] | TGI (A2780) [µM] | CC50 (A2780) [µM]
1 | CCCCCCC[C@H]1OC(=O)C[C@H]1OC1C=CCCC1 (some centres not stated) | 23 | 95 | 49 | 84 | – | – | – | – | –
2 | CCCCCCC[C@H]1OC(=O)C[C@H]1OCc1ccccc1 | 52 | – | – | 63 | 44 | – | – | – | –
3 | CCCCCCC[C@H]1OC(=O)C[C@H]1OC1CCCCC1 | 18 | 71 | 36 | 16 | 16 | 33 | 71 | 31 | 61
4 | C=CC(CCCCC)O[C@@H]1CC(=O)O[C@@H]1CCCCCCC (some centres not stated) | 27 | 96 | 78 | 19 | 27 | 81 | 97 | 42 | 88
5 | C#CC(CCCCCCC)O[C@@H]1CC(=O)O[C@@H]1CCCCCCC (some centres not stated) | 32 | 97 | 83 | 22 | 32 | 86 | – | 51 | 80
6 | C=CCC(C)O[C@@H]1CC(=O)O[C@@H]1CCCCCCC (some centres not stated) | 33 | – | 83 | 48 | 39 | – | – | – | –
